Most compounds without a hit are left out; they make up all but 2.9% or so of the library.
TRPC4 inh: inhibitors of mouse TRPC4 channel | Q9QUQ5 | HEK293 TRPC4beta/mu-opioid, DAMGO-evoked Fluo4 calcium flux; hits give low values | B-score at 10 µM | hit rate 0.39% among 300,000;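 active = B-score over 3 SD under the library average, no early fluorescence shift, positive overall ratio signal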
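material = TRPC4beta/mu-opioid receptor HEK293 cell line | probe or stimulus = sequential submaximal and maximal DAMGO stimulation | compound dosing = one concentration per compound | measured by = Fluo4 Ca2+ flux fluorescence | evaluation = integrated fluorescence ratio relative to baseline, converted to per-well B score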
TRPC4 potent: allosteric potentiators of mouse TRPC4 channel; HEK293 TRPC4beta/mu-opioid, DAMGO EC20, Fluo-4 Ca2+ flux; hits give high values; AID 2227; hit rate 0.42% among 310,000; Q9QUQ5; B-score at 10 µM;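 active = B-score of calcium response area above 5 SD of library B-scores, with initial fluorescence ratio within 5 SD of library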;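 also: B-score of integrated fluorescence ratio over time as area under calcium response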
TRPC6 inh: blocks the mouse TRPC6 cation channel | B-score at 10 µM | HEK293-TRPC6, membrane potential dye, ACh-evoked depolarization; hits give low values | hit rate 1.1% among 310,000;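 active = B-score under library mean minus 3 SD, initial fluorescence not abnormally high, positive integrated signal ratio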;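 also: B-score derived from integrated fluorescence ratio over the kinetic read; more negative B-score means stronger inhibition of depolarization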
Kir21 block: inhibitors of mouse Kir2.1 inward-rectifier potassium channel; HEK293-Kir2.1, FluxOR thallium flux fluorescence; hits give low values; hit rate 0.85% among 310,000; B-score at 10 µM; P35561; AID 1672;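 active = fluorescence ratio B-score at or below minus 3 SD of library scores, with starting-brightness B-score within 2 SD, cut at about -4.2 in these data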;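 also: channel flux triggered by added potassium and thallium sulfate stimulus; B-score of peak minus minimum fluorescence over baseline after thallium stimulus; more negative B-score means stronger Kir2.1 block with less thallium influx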
TRPC6 act: activators of mouse TRPC6 channel; HEK293-TRPC6 membrane potential dye fluorescence; hits give high values; AID 2550; hit rate 0.13% among 310,000; B-score at 10 µM;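 active = B-score of the integrated fluorescence ratio above library mean plus 3 SD, and starting fluorescence ratio within library mean plus 5 SD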;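 also: higher score means more depolarization so channel activation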
TRPC4 act: TRPC4 (mouse) channel activation; HEK293 TRPC4beta/mu-opioid, Fluo4 calcium fluorescence; hits give high values; B-score at 10 µM; hit rate 0.49% among 310,000; AID 2237;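 active = B-score above 5 SD of library B-scores, and initial fluorescence ratio not above library mean plus 5 SD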;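 also: positive B-score marks a calcium rise read as TRPC4 activation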
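System – HEK293 cells stably co-expressing mouse TRPC4beta and mu-opioid receptor · Signal – Fluo4 calcium-sensitive dye fluorescence, kinetic, 1 Hz baseline · Benchmarks – buffer (low) and maximal DAMGO (high) · Read-out – B score of integrated fluorescence ratio per well · Incubation – dye loading 45 min room temperature, 110 s kinetic read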
Starred values were filed as active, the others as inactive; i = inactive.

SMILES | TRPC4 inh | TRPC4 potent | TRPC6 inh | Kir21 block | TRPC6 act | TRPC4 act
CNC(=S)N(CCc1c(C)[nH]c2ccc(C)cc12)Cc1ccco1 | i | i | i | -5* | i | i
CCCOP(=O)(c1ccc(N(C)C)cc1)C(O)c1ccc(Cl)cc1Cl (stereo not given) | i | 10* | i | -1.2 | i | i
COc1ccc(CCN(C(=O)c2snc(C(N)=O)c2N)C(C)C(=O)NC2CCCCC2)cc1OC (stereo not given) | i | i | i | 1.4 | i | i
CCc1ccc(C(=O)N2CCCN(C)CC2)s1 | i | i | i | 1 | i | i
OCCNCCCOc1ccc(Cl)cc1Br | i | i | i | -1.6 | i | i
Cc1ccc(N2C(=O)NC(C(F)(F)F)(C(F)(F)F)C3=C2CC(C)(C)CC3=O)cc1 | i | i | i | 3.1 | i | i
COc1nc2ccc(C)cc2cc1-c1noc(-c2ccccc2)n1 | i | i | i | -0.17 | i | i
O=S(=O)(NCc1csc(-c2cccs2)n1)c1cccs1 | i | i | i | -2.3 | i | i
CC(C)c1ccc(NC(=O)[C@@H](C)NC(=O)[C@@H]2Cc3ccccc3CN2)cc1 | i | i | i | 0.55 | i | i
COc1cc2c(cc1OC)C(C)N(C(=O)C(NC(=O)c1ccccc1)C(C)C)CC2 (stereo not given) | i | i | i | -0.01 | i | 96*
C=CCNC(=O)c1ccc([N+](=O)[O-])c(Cl)c1 | i | i | i | 1.8 | i | i
CCOc1ccc(NC(=O)c2cccc(OC(=S)N3CCC(C)CC3)c2)cc1 | i | i | i | 0.44 | i | i
N=c1n(Cc2ccc(Cl)cc2)c2ccccc2n1CC(O)COc1ccccc1 (stereo not given) | i | i | i | -9.6* | i | 86*
CCN(CC)CCCn1c2c(c(SCC(=O)N3CCCc4ccccc43)nc1=O)CCC2 | i | i | i | 1.4 | i | i
c1ccc2c(Nc3ccc4c(c3)OCCO4)c3c(nc2c1)CCC3 | i | i | i | -0.98 | i | i
CSCc1c(C(=O)NCCc2ccccn2)oc2ccccc12 | i | 12* | i | -1.3 | i | i
O=C(O)C1C2C=CC(C2)C1C(=O)NC1CCN(Cc2ccccc2)CC1 (stereo not given) | i | i | i | 0.93 | i | 122*
COC(=O)[C@@]12CCCCN1[C@H](c1ccc(-c3cccc(Cl)c3)c(OC)c1)[C@H]1C(=O)N(C)C(=O)[C@H]12 | i | 25* | i | -0.46 | i | i
Cc1c(C(=O)N2CCCC2)oc2c1-c1nn(CC(=O)NCCCN3CCCCC3)cc1CC2 | i | 11* | i | -0.15 | i | i
CC(C)(C)N=C1NN=C(c2cc3ccccc3o2)CS1 | i | 11* | i | -0.74 | i | i
Cn1c(-c2ccccc2)cnc1SCC(=O)N1CCCc2ccccc21 | i | i | i | -7.5* | i | i
CCCNCc1cc(Br)ccc1OCC(=O)NCCc1ccccc1 | -6* | i | i | -1.8 | i | i
CCc1nc2ccccc2n1CCc1ccccc1 | i | i | i | -2.7 | i | i
O=C(CCc1ccccc1)NNC(=O)c1ccc(Cl)cc1 | i | i | i | -0.75 | i | i
O=C(c1ccc(Cn2c(=S)[nH]c3ccccc3c2=O)cc1)N1CCN(c2ccccn2)CC1 | i | i | i | -1.3 | i | i
SMILES | TRPC4 inh | TRPC4 potent | TRPC6 inh | Kir21 block | TRPC6 act | TRPC4 act
CN1CCC(Oc2ccccc2Sc2ccccc2)CC1 | i | i | i | -4 | i | i
CCCCNC(=O)N1CCOCCOCCN(C(=O)NCCCC)CCOCCOCC1 | i | i | i | -0.36 | i | i
CS(=O)(=O)Nc1ccc(C2=NN(C(=O)c3ccco3)C(c3ccco3)C2)cc1 (stereo not given) | i | i | i | -0.48 | i | i
COCCN=C1N[C@@H](c2ccc(Br)cc2)C(C(=O)OC)=C(C)N1Cc1ccccc1 | i | i | i | -6.8* | i | i
O=C(COC(=O)c1ccccc1C(=O)c1ccc(Cl)cc1)NCCc1ccccc1 | i | 14* | i | -2.2 | i | i
CCCc1nc(N2CCOCC2)c(C#N)c2c1CCCC2 | i | i | i | -1.9 | i | i
O=C(NCCN1CCN(c2ccccc2)CC1)c1cccn2c(=O)c3ccccc3nc12 | i | i | i | -0.47 | i | i
Fc1ccc(CNCCC(Cc2ccccc2)c2ccco2)cc1 (stereo not given) | i | i | i | -15* | i | i
O=C(O)C1CCCCC1C(=O)NCCc1ccc(Cl)cc1 (stereo not given) | i | i | i | -0.07 | i | i
CCOC(=O)C1(CCOc2ccccc2)CCN(Cc2ccc(C)o2)CC1 | -6* | i | i | -2.6 | i | i
COc1ccc(CSC2=NCCN2)cc1Cl | i | 10* | i | -1.4 | i | i
Cc1nnc(N2CCCCC2)c2ccccc12 | i | i | i | -0.08 | i | i
Cn1c(=O)c2c(ncn2CC(=O)OCC(=O)Nc2ccc(Cl)cc2)n(C)c1=O | i | i | i | -1.5 | i | i
Nc1nn(-c2cccc(F)n2)cc1-c1ccccc1 | i | i | i | 1 | i | i
O=C(NC1CCN(Cc2ccccc2)CC1)c1cccc(Br)c1 | i | i | i | -4.6* | i | i
COc1ccc(C(CNC(=O)c2cccc(NS(=O)(=O)c3ccc(C)c(F)c3)c2)N(C)C)cc1 (stereo not given) | i | i | i | 0.53 | i | 81*
O=C(CSCc1cccc(Cl)c1)N1CCN(Cc2ccc3c(c2)OCO3)CC1 | -7* | i | i | -0.53 | i | i
CCN(CC(=O)Nc1c(F)cccc1F)C(=O)/C=C/c1ccc(Br)s1 | i | i | i | 0.73 | i | i
CC1CCCC1/C(=N/O)c1ccccc1 (stereo not given) | i | i | i | 0.15 | i | i
C/C(Cc1ccccc1)=N\NC(=O)CNC(=O)COc1cccc(C)c1 | i | i | i | -0.48 | i | 80*
CC(C)(C)NC(=O)CON=C1c2ccccc2-c2ccccc21 | i | i | i | -1.5 | i | i
